Laboratory results published in PubChem BioAssay.
Inconclusive results are not listed.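 How the source made its calls, unless noted: active means inhibition over a set limit, the all-compound mean plus 3 SD, in both replicate runs; inconclusive means over that limit in just one replicate run; inactive means at or under that limit in both runs.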

What was measured:
[1] = S. cerevisiae growth inhibition in permissive medium (OD615), pilot counter-assay for S. cerevisiae lifespan shortening project, permissive growth control (AID 705;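 active means growth inhibition above 25% in both replicates, a cutoff set 3 SD above the mean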); conditions: OD615, 24 h, at 10 µM, hits give high values
In short: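 Material: engineered DeaD yeast; Compound: one dose 10 µM, DMSO 0.25% final; Detection: absorbance (optical density) at 615 nm; Buffer or medium: permissive raffinose/galactose medium; Timing: 24 h exposure, 30 °C.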

[2] = S. cerevisiae growth inhibition in restrictive medium, OD615, pilot screen, restrictive growth control, yeast lifespan reduction project (AID 706;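 active means growth inhibition above a set limit, 3 SD over mean compound inhibition, in both replicates, cut at about 43% in these data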;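 further: modified DeaD lifespan yeast strain shifted to restrictive glucose medium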); conditions: OD615, 48 h, at 10 µM, hits give high values
In short: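 Buffer or medium: restrictive glucose medium (CSMM-D); test system: modified S. cerevisiae; doses: single dose of 10 µM compound final, 0.25% DMSO; schedule: 48 h compound exposure at 30 °C; detection: absorbance (optical density) measured at 615 nm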

[3] = doxorubicin toxicity protection in MRP-1 cells – H69AR cells, CellTiter-Glo, duplicate, MRP-1 activator project, pilot screen (AID 807;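 active means viability increase at or above a cutoff of the median across tested compounds plus 3 SD, cut at about 8.5% in these data, passing the limit was not always enough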;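 further: compound pretreatment 18-22 h then 72 h combined with doxorubicin; 0% = doxorubicin alone and 100% = vehicle without doxorubicin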); conditions: H69AR viability with doxorubicin, CellTiter-Glo luminescence; at 10 µM; hits give high values
[4] = viability of HCT116 without oncogenic beta-catenin – human colon tumor cells, pilot screen (AID 823;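 active means cell viability at or below a set limit in both duplicate runs, the limit being the all-compound median minus 4 SD, cut at about 23% in these data, passing the limit was not always enough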;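 further: 0% = wells killed by 20 µM Hyamine and 100% = untreated DMSO cell wells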); conditions: HCT116 beta-catenin knockout viability, CellTiter-Glo, 60 h; at 10 µM; hits give low values
[5] = viability of PTEN-null HCT116 cells – cell-based, HCT116 clonal line, CellTiter-Glo, pilot screen (AID 824;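 active means viability at or below 27.92% in each of two runs, the all-compound median minus 4 SD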;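 further: 0% = 20 µM Hyamine control and 100% = vehicle cell control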); conditions: HCT116 PTEN-deleted viability, 60 h, at 10 µM, hits give low values
[6] = RAM pathway blockade in budding yeast – dse1pr::URA3 reporter, 5-FOA selection, pilot screen (AID 869);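 further: 0% = DMSO wells with no growth and 100% = 10 µM 1-NA-PP1 with full growth; RAM network block rescues cells from 5-FOA so hits raise OD615 growth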; conditions: S. cerevisiae dse1pr::URA3 5-FOA growth, OD615, 2 d; at 10 µM; hits give high values; strain carries analog-sensitive mutant Cbk1 kinase
[7] = RAM signaling pathway blockade in yeast – S. cerevisiae, Pdr1DBD-CYC8 efflux-inhibited sensitized strain, primary screen (AID 1298;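 active means RAM network inhibition above 8.4% in each of two replicates, 3 SD over the compound average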;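 further: 0% = DMSO untreated cells without growth and 100% = 10 µM 1-NA-PP1 full growth; higher means more yeast growth rescued from 5-FOA killing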); conditions: S. cerevisiae cbk1-as DSE1-URA3 strain, 5-FOA growth OD615, 2 d; at 50 µM; hits give high values

CC1CC(C)CN(C(=O)CSc2nnc(-c3ccc(Cl)cc3)o2)C1 (stereo not drawn)
inactive: growth inhibition [1] -0.98% | growth inhibition [2] -3.64% | viability increase [3] 1.73% | viability [4] 94.1% | viability [5] 89.2% | inhibition [6] 1.4% | RAM network inhibition [7] 7.35%

CCOC(=O)C1=C(C)Nc2nc(C)nn2C1c1ccc(C)cc1 (stereo not drawn)
inactive: growth inhibition [1] -0.5% | growth inhibition [2] 7.16% | viability increase [3] -1.84% | viability [4] 100% | viability [5] 97.8% | inhibition [6] 1.9% | RAM network inhibition [7] -0.2%

C=CCn1c(C(C)NC(=O)CCC)nc2ccccc21 (stereo not drawn)
inactive: growth inhibition [1] 0.415% | growth inhibition [2] 7.8% | viability increase [3] -0.88% | viability [4] 104% | viability [5] 93.9% | inhibition [6] 1.11% | RAM network inhibition [7] -0.02%

O=C1CCCCCN1Cc1nnc(SCc2nc3ccccc3s2)n1-c1ccccn1
inactive: growth inhibition [1] -3.83% | growth inhibition [2] 19.8% | viability increase [3] -3.45% | viability [4] 91.7% | viability [5] 95% | inhibition [6] 1.07% | RAM network inhibition [7] 2.7%

CC(=O)Nc1ccc(S(=O)(=O)N2CCSCC2)cc1
inactive: growth inhibition [1] -14.7% | growth inhibition [2] -27.7% | viability increase [3] -2.25% | viability [4] 98.6% | viability [5] 98.5% | inhibition [6] 1.88% | RAM network inhibition [7] 3.21%

CC(=O)c1c(N2CCN(c3ccccc3)CC2)nc(=S)n(-c2ccccc2)c1C
inactive: growth inhibition [1] 3.6% | growth inhibition [2] 15.2% | viability increase [3] -3.16% | viability [4] 92.9% | viability [5] 99.9% | inhibition [6] 0.91% | RAM network inhibition [7] 6.47%

CCN1CCN(Cc2nc3c(c(=O)n(C)c(=O)n3C)n2Cc2ccccc2Cl)CC1
inactive: growth inhibition [1] -8.38% | growth inhibition [2] -13.4% | viability increase [3] -3.38% | viability [4] 91.7% | viability [5] 91.6% | inhibition [6] 1.17% | RAM network inhibition [7] 0.71%

Cc1oc2c(c1C(=O)NC(Cc1c[nH]c3ccccc13)C(=O)O)CCCC2 (stereo not drawn)
inactive: growth inhibition [1] -8.56% | growth inhibition [2] -5.62% | viability increase [3] -3.61% | viability [4] 100% | viability [5] 97.6% | inhibition [6] 1.37% | RAM network inhibition [7] 0.1%

COc1ccc(NC(=O)N(Cc2cccnc2)Cc2ccccc2Cl)c(OC)c1
inactive: growth inhibition [1] 0.09% | growth inhibition [2] -1.88% | viability increase [3] -3.53% | viability [4] 91.2% | viability [5] 93.9% | inhibition [6] 1.02% | RAM network inhibition [7] -0.05%

COc1ccccc1-c1c(C)nn2c(C)cc(C)nc12
inactive: growth inhibition [1] -5.75% | growth inhibition [2] -1.54% | viability increase [3] -1.88% | viability [4] 97.5% | viability [5] 97.3% | inhibition [6] 0.895% | RAM network inhibition [7] 1.79%

CCOC(=O)N1CCN(C(=O)c2oc(=O)c3ccccc3c2-c2ccc(C)cc2)CC1
inactive: growth inhibition [1] -8.36% | growth inhibition [2] -8.23% | viability increase [3] 1.15% | viability [4] 96.2% | viability [5] 102% | inhibition [6] 1.23% | RAM network inhibition [7] 3.87%

CN(c1ccccc1)S(=O)(=O)c1cccc(C(=O)N2CCN(c3ccccn3)CC2)c1
inactive: growth inhibition [1] 2.2% | growth inhibition [2] 4.43% | viability increase [3] -0.97% | viability [4] 81% | viability [5] 86.1% | inhibition [6] -0.145% | RAM network inhibition [7] -1.92%

CC1CN(C2CC(C)(C)NC(C)(C)C2)CCC1=O (stereo not drawn)
inactive: growth inhibition [1] -5.84% | growth inhibition [2] -0.43% | viability increase [3] 1.05% | viability [4] 96.7% | viability [5] 100% | inhibition [6] -0.505% | RAM network inhibition [7] 5.32%

CCN(CCCNC(=O)CN1C(=O)COc2ccccc21)c1ccccc1
inactive: growth inhibition [1] 0.42% | growth inhibition [2] -11.2% | viability increase [3] 1.23% | viability [4] 95.9% | viability [5] 88.3% | inhibition [6] 1.61% | RAM network inhibition [7] 3.49%

CCOC(=O)c1sc(NC(=O)c2ccc(Cl)s2)cc1C
inactive: growth inhibition [1] -0.47% | growth inhibition [2] -4.72% | viability increase [3] 0.81% | viability [4] 105% | viability [5] 94.9% | inhibition [6] 2.33% | RAM network inhibition [7] 5.22%

Cc1sc2ncn(CC(=O)NCc3ccccn3)c(=O)c2c1S(=O)(=O)N1CCOCC1
inactive: growth inhibition [1] -11.7% | growth inhibition [2] -5.54% | viability increase [3] 1.3% | viability [4] 101% | viability [5] 99.5% | inhibition [6] 0.485% | RAM network inhibition [7] 3.01%

O=C(O)c1cc(S(=O)(=O)Nc2ccc3c(c2)OCCO3)c(Cl)cc1Cl
inactive: growth inhibition [1] -5.69% | growth inhibition [2] 3.62% | viability increase [3] -1.04% | viability [4] 95.1% | viability [5] 88.4% | inhibition [6] 2.01% | RAM network inhibition [7] -0.21%

CCCCOc1ccccc1NC(=O)CC1SC(=NCC)N(CC)C1=O (stereo not drawn)
inactive: growth inhibition [1] -9.35% | growth inhibition [2] -0.705% | viability increase [3] -2.29% | viability [4] 85.6% | viability [5] 81.3% | inhibition [6] 1.08% | RAM network inhibition [7] 2.04%

CCC1CCCCN1Cc1nc2c(c(=O)n(C)c(=O)n2C)n1Cc1ccccc1 (stereo not drawn)
inactive: growth inhibition [1] 6.88% | growth inhibition [2] -0.26% | viability increase [3] 3.7% | viability [4] 75.3% | viability [5] 74.4% | inhibition [6] 2.1% | RAM network inhibition [7] 2.14%

CCCCn1c(=O)n(CC(=O)Nc2ccc(C)c(Cl)c2)c(=O)c2c1ncn2Cc1ccco1
inactive: growth inhibition [1] -2.46% | growth inhibition [2] -24.8% | viability increase [3] 0.99% | viability [4] 72.2% | viability [5] 72.3% | inhibition [6] 2.23% | RAM network inhibition [7] 1.61%

Cc1cccc(-c2nc(CS(=O)CC(=O)N3CCCCC3)c(C)o2)c1 (stereo not drawn)
inactive: growth inhibition [1] -8.38% | growth inhibition [2] -15.3% | viability increase [3] -0.7% | viability [4] 101% | viability [5] 92.3% | inhibition [6] 0.205% | RAM network inhibition [7] 3.41%

COC(=O)c1c(N)sc(C(C)=O)c1C
inactive: growth inhibition [1] -7.62% | growth inhibition [2] -6.67% | viability increase [3] -2.35% | viability [4] 98.4% | viability [5] 94.8% | inhibition [6] 1.72% | RAM network inhibition [7] 5.34%

COc1ccccc1NC(=O)CSc1nnc(-c2ccccc2)o1
inactive: growth inhibition [1] -16% | growth inhibition [2] -11% | viability increase [3] -0.16% | viability [4] 77.6% | viability [5] 71.1% | inhibition [6] 2.4% | RAM network inhibition [7] 1.53%

Nc1ccccc1SCc1cn2cccnc2n1
inactive: growth inhibition [1] 1.29% | growth inhibition [2] 12% | viability increase [3] -2.43% | viability [4] 109% | viability [5] 98% | inhibition [6] 2.13% | RAM network inhibition [7] 3.55%
